According to ChEMBL document CHEMBL1131578, “Design of a new class of orally active fibrinogen receptor antagonists” (J Med Chem, 1998):
Each block holds one compound with its values, some of them ahead of it. Residues, ends and D or L forms follow the SMILES beside them.

Columns and labels:
[1] = molecular target: T1, Integrin alpha-IIb/beta-3 (Homo sapiens, UniProt P05106+P08514); assay: Ability to inhibit the aggregation of fixed human platelets; format: functional
Summary of the method: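 Human gel-filtered platelets activated with α-thrombin 1 U/mL (final) for 2 min at room temperature, then thrombin inhibitor 20 μM, fixed in 0.5% paraformaldehyde for 30 min, washed and resuspended at 2×10^8 cells/mL in Tyrode's-HSA. Compound preincubated 1 min with the suspension. Rate relative to no-antagonist control; IC50 calculated.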
Target sequence in this assay (P05106 27-788 limits assumed): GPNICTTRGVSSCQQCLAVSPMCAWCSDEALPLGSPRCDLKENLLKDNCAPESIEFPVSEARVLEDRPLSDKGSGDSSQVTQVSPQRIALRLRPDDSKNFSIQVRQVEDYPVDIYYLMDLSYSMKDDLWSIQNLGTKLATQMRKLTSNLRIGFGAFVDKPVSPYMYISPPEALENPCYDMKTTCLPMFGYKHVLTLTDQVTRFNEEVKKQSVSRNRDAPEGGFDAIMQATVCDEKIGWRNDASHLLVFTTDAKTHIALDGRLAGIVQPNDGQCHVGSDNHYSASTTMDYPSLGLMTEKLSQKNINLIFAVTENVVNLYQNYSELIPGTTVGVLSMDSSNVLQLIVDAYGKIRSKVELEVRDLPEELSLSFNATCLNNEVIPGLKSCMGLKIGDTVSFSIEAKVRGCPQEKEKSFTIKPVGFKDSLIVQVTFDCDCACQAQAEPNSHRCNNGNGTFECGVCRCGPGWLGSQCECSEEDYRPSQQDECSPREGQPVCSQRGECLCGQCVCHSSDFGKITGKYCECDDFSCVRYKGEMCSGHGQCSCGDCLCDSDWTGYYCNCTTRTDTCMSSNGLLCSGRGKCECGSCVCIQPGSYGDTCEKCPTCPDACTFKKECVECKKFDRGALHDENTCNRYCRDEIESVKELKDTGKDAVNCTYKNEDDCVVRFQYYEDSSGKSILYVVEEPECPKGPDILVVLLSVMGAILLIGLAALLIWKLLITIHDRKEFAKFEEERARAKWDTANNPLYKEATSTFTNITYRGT
Target sequence in this assay (P08514 32-887 limits assumed): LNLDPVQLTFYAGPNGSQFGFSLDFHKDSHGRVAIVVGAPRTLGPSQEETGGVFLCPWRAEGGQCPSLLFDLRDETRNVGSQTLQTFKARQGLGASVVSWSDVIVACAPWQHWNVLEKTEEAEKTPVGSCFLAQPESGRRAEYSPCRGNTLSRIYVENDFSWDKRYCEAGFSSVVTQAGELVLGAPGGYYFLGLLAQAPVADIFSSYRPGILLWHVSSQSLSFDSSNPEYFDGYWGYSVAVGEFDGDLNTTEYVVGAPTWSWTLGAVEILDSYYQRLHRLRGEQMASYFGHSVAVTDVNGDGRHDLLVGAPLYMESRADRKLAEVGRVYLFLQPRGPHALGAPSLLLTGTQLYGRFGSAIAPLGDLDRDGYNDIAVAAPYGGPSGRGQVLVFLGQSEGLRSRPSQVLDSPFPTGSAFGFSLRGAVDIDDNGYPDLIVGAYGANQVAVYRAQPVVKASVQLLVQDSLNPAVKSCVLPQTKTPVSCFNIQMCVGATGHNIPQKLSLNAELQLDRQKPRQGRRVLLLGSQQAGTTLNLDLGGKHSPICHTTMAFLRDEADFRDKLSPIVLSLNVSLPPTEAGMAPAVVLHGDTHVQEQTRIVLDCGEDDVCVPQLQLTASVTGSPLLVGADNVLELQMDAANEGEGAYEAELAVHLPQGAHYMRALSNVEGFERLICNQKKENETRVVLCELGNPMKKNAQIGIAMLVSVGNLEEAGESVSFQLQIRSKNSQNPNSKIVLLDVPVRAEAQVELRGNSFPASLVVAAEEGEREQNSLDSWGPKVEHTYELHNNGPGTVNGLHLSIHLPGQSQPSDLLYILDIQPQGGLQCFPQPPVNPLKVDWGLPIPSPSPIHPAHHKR
Target sequence in this assay (P08514 891-1039 limits assumed): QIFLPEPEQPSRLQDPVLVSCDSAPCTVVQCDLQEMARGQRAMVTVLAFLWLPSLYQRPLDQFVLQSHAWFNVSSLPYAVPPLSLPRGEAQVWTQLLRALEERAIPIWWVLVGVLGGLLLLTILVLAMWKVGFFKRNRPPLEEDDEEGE

[2] = molecular target: T1, Integrin alpha-IIb/beta-3; assay: Percent inhibition of ex vivo platelet aggregation after 1 hour of administration; format: functional, organism-based; conditions: concentration not given here
Summary of the method: (§1)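 Mongrel dogs of either sex dosed by intragastric gavage, compound dissolved in deionized water. Citrated venous blood drawn 10 min predose and at 1, 3, 6, 12 and 24 h. PRP adjusted to 300 000 platelets/μL, stirred at 37 °C, primed with epinephrine 1 μM, then ADP 10 μM added. Light-transmission slope read in duplicate, expressed as % decrease versus predose PRP. Mean of at least two dogs per dose.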

[3] = molecular target: T1, Integrin alpha-IIb/beta-3; assay: Percent inhibition of ex vivo platelet aggregation after 3 hours of administration; format: functional, organism-based; conditions: concentration not given here; summary of the method: as §1
[4] = molecular target: T1, Integrin alpha-IIb/beta-3; assay: Percent inhibition of ex vivo platelet aggregation after 6 hours of administration; format: functional, organism-based; conditions: concentration not given here; summary of the method: as §1
[5] = molecular target: T1, Integrin alpha-IIb/beta-3; assay: Inhibition of radiolabeled fibrinogen binding to activated human platelets; format: functional
Summary of the method: (§2)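 Washed human platelets at 1×10^8/mL in Tyrode's buffer, run in duplicate. Inhibitor and labelled fibrinogen added before agonist, either TRAP (SFLLRN-NH2) 100 μM or ADP 10 μM. Incubated 30 min at room temperature, spun through a 20% sucrose cushion, pellet γ-counted. IC50 determined.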
Target sequence in this assay (P05106 27-788 limits assumed): as the sequence (P05106 27-788 limits assumed) above
Target sequence in this assay (P08514 32-887 limits assumed): as the sequence (P08514 32-887 limits assumed) above
Target sequence in this assay (P08514 891-1039 limits assumed): as the sequence (P08514 891-1039 limits assumed) above

[6] = molecular target: T1, Integrin alpha-IIb/beta-3; assay: Inhibition of ex vivo platelet aggregation after 1 hr treatment; format: functional; conditions: concentration not given here; summary of the method: as §1
[7] = molecular target: T1, Integrin alpha-IIb/beta-3; assay: Inhibition of ex vivo platelet aggregation after 3 hr treatment; format: functional; conditions: concentration not given here; summary of the method: as §1
[8] = molecular target: T1, Integrin alpha-IIb/beta-3; assay: Inhibition of ex vivo platelet aggregation after 6 hr treatment; format: functional; conditions: concentration not given here; summary of the method: as §1
[9] = Compound was evaluated for the rate of degradation by Carboxypeptidase A.; format: ADME
Summary of the method: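 Bovine pancreatic carboxypeptidase A diluted in 5% LiCl, activity checked with hippuryl-L-phenylalanine. Substrate made up at 1.0 mM in 0.05 M Tris with 1.0 M NaCl, pH 7.5, then combined with enzyme (2.0 units total). Incubated 60 min at room temperature, with hydrolysis followed by HPLC every 9 min. Rate of hydrolysis normalized to 1 unit of enzyme.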

[10] = molecular target: T1, Integrin alpha-IIb/beta-3; assay: Inhibition of radiolabeled fibrinogen binding to activated human platelets.; format: functional; summary of the method: as §2
Target sequence in this assay (P05106 27-788 limits assumed): as the sequence (P05106 27-788 limits assumed) above
Target sequence in this assay (P08514 32-887 limits assumed): as the sequence (P08514 32-887 limits assumed) above
Target sequence in this assay (P08514 891-1039 limits assumed): as the sequence (P08514 891-1039 limits assumed) above

[11] = molecular target: Integrin alpha-V/beta-3 (Homo sapiens); assay: Inhibition of HUVEC adhesion to fibrinogen-coated plates
[12] = molecular target: Integrin alpha-V/beta-3 (Homo sapiens); assay: Inhibition of HUVEC adhesion to fibronectin-coated plates
[13] = molecular target: Integrin alpha-V/beta-3 (Homo sapiens); assay: Inhibition of HUVEC adhesion to vitronectin-coated plates

SMILES: CCN(CC(=O)N[C@@H](CC(=O)O)C(=O)N[C@H](C(=O)O)C(C)C)C(=O)CCCC1CCNCC1
- inhibition [2]: 80%
- inhibition [3]: 66%
- inhibition [4]: 20%
- IC50 [1]: 0.027 µM
- IC50 [5]: 0.008 µM

SMILES: CCN(CC(=O)N[C@@H](CC(=O)O)C(=O)N[C@H](C(=O)O)C(C)C)C(=O)CCCCC1CCNCC1
- IC50 [1]: 0.21 µM

SMILES: CCN(CC(=O)N[C@@H](CC(=O)O)C(=O)N[C@@H](Cc1cccc2ccccc12)C(=O)O)C(=O)CCCC1CCNCC1
- Activity [9]: 3.1 nmol/min/unit
- IC50 [10]: 0.022 µM
- IC50 [1]: 0.11 µM

SMILES: CCN(CC(=O)N[C@@H](CC(=O)O)C(=O)N[C@H](C(=O)O)C1CCCCC1)C(=O)CCCC1CCNCC1
- IC50 [1]: 0.032 µM

SMILES: CCN(CC(=O)N[C@@H](CC(=O)O)C(=O)N[C@@H](CC1CCCC2CCCCC21)C(=O)O)C(=O)CCCC1CCNCC1 (stereo partly specified)
- IC50 [1]: 0.019 µM
- IC50 [5]: 0.011 µM

SMILES: CCN(CC(=O)N[C@@H](CC(=O)O)C(=O)N[C@@H](CC1CCCCC1)C(N)=O)C(=O)CCCC1CCNCC1
- IC50 [10]: 0.028 µM
- IC50 [1]: 0.097 µM
- IC50 [11]: > 2350 µM
- IC50 [12]: > 2400 µM

SMILES: CCN(CC(=O)N[C@@H](CC(=O)O)C(=O)N[C@@H](CC(C)(C)C)C(=O)O)C(=O)CCCC1CCNCC1
- IC50 [1]: 0.082 µM
- IC50 [5]: 0.072 µM

SMILES: CCN(CC(=O)N[C@@H](CC(=O)O)C(=O)N[C@H](C(=O)O)C(C)C)C(=O)CCC1CCNCC1
- IC50 [1]: 0.77 µM

SMILES: CCN(CC(=O)N[C@@H](CC(=O)O)C(=O)N[C@@H](C(=O)O)C(C)C)C(=O)CCCC1CCNCC1
- IC50 [1]: 0.72 µM
- IC50 [5]: 0.26 µM

SMILES: CCN(CC(=O)N[C@@H](CC(=O)O)C(=O)N[C@@H](Cc1ccccc1)C(=O)O)C(=O)CCCC1CCNCC1
- IC50 [1]: 0.064 µM

SMILES: CC(C)[C@H](NC(=O)[C@H](CC(=O)O)NC(=O)CNC(=O)CCCC1CCNCC1)C(=O)O
- inhibition [2]: 47%
- inhibition [3]: 0%
- IC50 [1]: 1.06 µM

SMILES: CCN(CC(=O)N[C@@H](CC(=O)O)C(=O)N[C@@H](Cc1ccc2ccccc2c1)C(=O)O)C(=O)CCCC1CCNCC1
- IC50 [10]: 0.022 µM

SMILES: CC(C)[C@H](NC(=O)[C@H](CC(=O)O)NC(=O)CNC(=O)[C@@H](N)CCCNC(=N)N)C(=O)O (H-RGDV-OH)
- IC50 [1]: 10 µM

SMILES: CCN(CC(=O)N[C@@H](CC(=O)O)C(=O)N[C@@H](CC1CCCC1)C(=O)O)C(=O)CCCC1CCNCC1
- IC50 [1]: 0.047 µM

SMILES: CCN(CC(=O)N[C@@H](CC(=O)O)C(=O)N[C@@H](CCCC1CCCCC1)C(=O)O)C(=O)CCCC1CCNCC1
- IC50 [1]: 0.053 µM

SMILES: CCN(CC(=O)N[C@@H](CC(=O)O)C(=O)N[C@@H](CC1CCCCC1)C(=O)O)C(=O)CCCC1CCNCC1
- Activity [9]: 0.6 nmol/min/unit
- IC50 [10]: 0.017 µM
- IC50 [1]: 0.026 µM
- IC50 [11]: 1010 µM
- IC50 [12]: > 1750 µM
- IC50 [13]: > 1650 µM

SMILES: CCCC[C@H](NC(=O)[C@H](CC(=O)O)NC(=O)CN(CC)C(=O)CCCC1CCNCC1)C(=O)O
- Activity [9]: 7.4 nmol/min/unit
- IC50 [1]: 0.13 µM
- IC50 [5]: 0.011 µM

SMILES: CCN(CC(=O)N[C@@H](CC(=O)O)C(=O)N[C@@H](CCC1CCCCC1)C(=O)O)C(=O)CCCC1CCNCC1
- IC50 [10]: 0.011 µM
- IC50 [1]: 0.031 µM
- IC50 ([11]; huvec): 1930 µM
- IC50 ([12]; huvec): > 2400 µM
- IC50 ([13]; huvec): > 2500 µM

Now from value to compound:

- IC50 [1]: 0.129 µM
SMILES: CCN(CC(=O)N[C@@H](CC(=O)O)C(=O)N[C@@H](CO)CC1CCCCC1)C(=O)CCCC1CCNCC1

- inhibition [6]: 23%
- inhibition [7]: 0%
- inhibition [8]: 0%
SMILES: CCN(CC(=O)N[C@@H](CC(=O)O)C(=O)N[C@H](C(=O)O)C(C)C)C(=O)CCCCN=C(N)N

- IC50 [1]: 0.032 µM
SMILES: CCN(CC(=O)N[C@@H](CC(=O)O)C(=O)N[C@@H](CC1CCCCCC1)C(=O)O)C(=O)CCCC1CCNCC1

- IC50 [1]: 0.096 µM
SMILES: CCN(CC(=O)N[C@@H](CC(=O)O)C(=O)N[C@@H](CC1CCC2CCCCC2C1)C(=O)O)C(=O)CCCC1CCNCC1 (stereo partly specified)

- IC50 [1]: 1.37 µM
SMILES: CCN(CC(=O)N[C@@H](CC(=O)O)C(=O)N[C@H](CC1CCCCC1)C(=O)O)C(=O)CCCC1CCNCC1

- IC50 [1]: 0.078 µM
SMILES: CCN(CC(=O)N[C@@H](CC(=O)O)C(=O)N[C@@H](CC1CCCCCCC1)C(=O)O)C(=O)CCCC1CCNCC1

- IC50 [1]: 0.064 µM
- IC50 [5]: 0.016 µM
SMILES: CCOC(=O)[C@H](CC1CCCCC1)NC(=O)[C@H](CC(=O)O)NC(=O)CN(CC)C(=O)CCCC1CCNCC1

- IC50 [10]: 0.01 µM
- IC50 [1]: 0.072 µM
SMILES: CCN(CC(=O)N[C@@H](CC(=O)O)C(=O)NCCC1CCCCC1)C(=O)CCCC1CCNCC1

- IC50 [1]: 0.47 µM
SMILES: CCN(CC(=O)N[C@@H](CC(=O)O)C(=O)N[C@H](C(=O)O)C(C)C)C(=O)CCCCCNC(=N)N
